# Assay results published in PMC10165662 (Bioorganic & medicinal chemistry letters, 2023).
# Entries after “also recorded” stand apart in the source; their conditions may differ. Peptide text beside a SMILES is read from it. * marks the point of attachment. AMC = Cc1cc(=O)oc2cc(N*)ccc12
# Target: 20S proteasome (sCP), β5 subunit (Homo sapiens, UniProt P28074)
# Format: biochemical
# Conditions: Figures 2C and 4B
# Outline: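 Purified human constitutive 20S proteasome (5 nM) incubated with LLVY-conjugated test substrate (10 μM in aminocoumarin time course) up to 4 h at 37 °C. Free LLVY [M+H] EIC quantified by single-quadrupole LC-MS against a purified LLVY standard curve (20–1250 pmol; LOQ 20 pmol), giving % cleaved. Reference fluorogenic substrates included each replicate; triplicates; one-way ANOVA.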
smiles,measurement,value
Cc1cc(=O)oc2cc(NC(=O)[C@H](Cc3ccc(O)cc3)NC(=O)[C@@H](NC(=O)[C@H](CC(C)C)NC(=O)[C@@H](N)CC(C)C)C(C)C)ccc12 [LLVY-AMC] (H-LLVY-{AMC}),Rate of hydrolysis by the sCP in time-dependent MS analysis (in words),hydrolyzed by the sCP faster than TAS-1; also recorded: faster rate than the molecule with 6-aminocoumarin
